# Assay results as given in ChEMBL document CHEMBL1268911, “Novel agonists and antagonists for human protease activated receptor 2” (J Med Chem, 2010).
# pEC50, pIC50: −log10 of the molar value. Activity calls are given as the source filed them. The rule behind the calls is not given here.
# Molecular target: T1, Proteinase-activated receptor 2 (Homo sapiens, UniProt P55085)
# T1 sequence (P55085 whole entry): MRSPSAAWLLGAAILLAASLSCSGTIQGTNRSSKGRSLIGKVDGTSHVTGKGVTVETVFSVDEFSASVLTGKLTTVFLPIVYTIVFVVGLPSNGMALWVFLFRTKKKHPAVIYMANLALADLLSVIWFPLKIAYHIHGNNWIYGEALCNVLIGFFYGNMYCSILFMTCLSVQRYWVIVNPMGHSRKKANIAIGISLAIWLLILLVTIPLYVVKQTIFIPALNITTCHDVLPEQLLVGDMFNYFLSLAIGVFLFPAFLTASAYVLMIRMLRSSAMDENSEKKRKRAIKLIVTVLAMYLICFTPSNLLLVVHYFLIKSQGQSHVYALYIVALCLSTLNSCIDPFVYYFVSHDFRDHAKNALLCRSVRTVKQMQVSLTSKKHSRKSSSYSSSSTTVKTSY
# Experiment: Antagonist activity at PAR2 receptor in human HT-29 cells assessed as inhibition of intracellular calcium release
# Type: functional, cell-based
# Conditions: read-out: IC50
row,Compound,pIC50
1,CC[C@H](C)[C@H](NC(=O)[C@H](CC1CCCCC1)NC(=O)c1ccno1)C(=O)Nc1ccc(CC(=O)N2CCOCC2)cc1,4.24

# Same assay, conditions: read-out: pIC50 (converted)
row,Compound,IC50
1,CC[C@H](C)[C@H](NC(=O)[C@H](CC1CCCCC1)NC(=O)c1ccno1)C(=O)N1CCC2(CCc3ccccc32)CC1,7.94 µM

# Molecular target: Proteinase-activated receptor 2 (Homo sapiens) (UniProt P55085)
# Experiment: Agonist activity at PAR2 receptor in human HT-29 cells assessed as induction of intracellular calcium release at 1 uM relative to SLIGRLI-NH2
# Type: functional, cell-based
# Conditions: not given
# Outline: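 HT29 cells, Fluo-3 AM loaded, in HBSS/HEPES/probenecid buffer pH 7.4 with 2% DMSO final. Each agonist given once at 1 μM. Fluorescence (ex 495/em 520 nm) was read over 60 s after addition, and iCa2+ release was compared with SLIGRLI-NH2.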
row,Compound,Activity
1,CC[C@H](C)[C@H](NC(=O)[C@H](CC1CCCCC1)NC(=O)c1ccno1)C(=O)NCCC(=O)N1CCC(CN)CC1,97%
2,CC[C@H](C)[C@H](NC(=O)[C@H](CC1CCCCC1)NC(=O)c1ccno1)C(=O)NCCC(=O)Nc1ccc(CCN)cc1,130%
3,CC[C@H](C)[C@H](NC(=O)[C@H](CC1CCCCC1)NC(=O)c1ccno1)C(=O)NCCCCC(=O)N1CCC(CN)CC1,181%
4,CC[C@H](C)[C@H](NC(=O)[C@H](CC1CCCCC1)NC(=O)c1ccno1)C(=O)NCCCCCN,60%
5,CC[C@H](C)[C@H](NC(=O)[C@H](CC1CCCCC1)NC(=O)c1ccno1)C(=O)NCCCCC(=O)Nc1ccc(CCN)cc1,142%
6,CC[C@H](C)[C@H](NC(=O)[C@H](CC1CCCCC1)NC(=O)c1ccno1)C(=O)NCCCCC(=O)NCc1cccnc1,130%
7,"CC[C@H](C)C(NC(=O)[C@H](CC1CCCCC1)NC(=O)c1ccno1)C(=O)NCCC(=O)NCc1cccnc1 (single isomer, unassigned)",122%
8,CC[C@H](C)[C@H](NC(=O)[C@H](CC1CCCCC1)NC(=O)c1ccno1)C(=O)NCCCN,57%

# Molecular target: T1, Proteinase-activated receptor 2
# Experiment: Agonist activity at human PAR2 receptor in HEK293 cells assessed as induction of intracellular calcium release
# Type: functional, cell-based
# Conditions: not given
row,Compound,pEC50
1,CC[C@H](C)[C@H](NC(=O)[C@H](CC1CCCCC1)NC(=O)c1ccco1)C(N)=O,< 4.30
2,CC[C@H](C)[C@H](NC(=O)[C@H](CC1CCCCC1)NC(=O)c1cnccn1)C(N)=O,< 4.00
3,CC[C@H](C)[C@H](NC(=O)[C@H](CC1CCCCC1)NC(=O)c1coc(C)n1)C(N)=O,< 4.00

# Molecular target: Proteinase-activated receptor 2 (Homo sapiens) (UniProt P55085)
# Experiment: Antagonist activity at PAR2 receptor in human HT-29 cells assessed as inhibition of intracellular calcium release at 5 uM relative to SLIGRLI-NH2
# Type: functional, cell-based
# Design: scale not given: the % may be the effect or the level left
# Conditions: not given
# Outline: (§1)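 Single-point inhibition in Fluo-3-loaded HT29 cells. Antagonist was given at 5 or 50 μM before 2.5 μM SLIGRLI-NH2. Calcium efflux was read as fluorescence and expressed as percent inhibition, with 100% meaning complete block.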
row,Compound,Activity
1,CC[C@H](C)[C@H](NC(=O)[C@H](CC1CCCCC1)NC(=O)c1ccno1)C(=O)N1CCc2ccccc2C1,40%
2,CC[C@H](C)[C@H](NC(=O)[C@H](CC1CCCCC1)NC(=O)c1ccno1)C(=O)Nc1cccc2ccccc12,40%
3,CC[C@H](C)[C@H](NC(=O)[C@H](CC1CCCCC1)NC(=O)c1ccno1)C(=O)Nc1ccccc1-c1ccccc1,40%
4,CC[C@H](C)[C@H](NC(=O)[C@H](CC1CCCCC1)NC(=O)c1ccno1)C(=O)N1CCC2(CCc3ccccc32)CC1,40%
5,CC[C@H](C)[C@H](NC(=O)[C@H](CC1CCCCC1)NC(=O)c1ccno1)C(=O)N1CCN(c2ccccc2C)CC1,40%
6,CC[C@H](C)[C@H](NC(=O)[C@H](CC1CCCCC1)NC(=O)c1ccno1)C(=O)N1CCN(c2ccccc2)CC1,40%

# Molecular target: T2, Proteinase-activated receptor 1 (Homo sapiens) (UniProt P25116)
# T2 sequence (whole entry): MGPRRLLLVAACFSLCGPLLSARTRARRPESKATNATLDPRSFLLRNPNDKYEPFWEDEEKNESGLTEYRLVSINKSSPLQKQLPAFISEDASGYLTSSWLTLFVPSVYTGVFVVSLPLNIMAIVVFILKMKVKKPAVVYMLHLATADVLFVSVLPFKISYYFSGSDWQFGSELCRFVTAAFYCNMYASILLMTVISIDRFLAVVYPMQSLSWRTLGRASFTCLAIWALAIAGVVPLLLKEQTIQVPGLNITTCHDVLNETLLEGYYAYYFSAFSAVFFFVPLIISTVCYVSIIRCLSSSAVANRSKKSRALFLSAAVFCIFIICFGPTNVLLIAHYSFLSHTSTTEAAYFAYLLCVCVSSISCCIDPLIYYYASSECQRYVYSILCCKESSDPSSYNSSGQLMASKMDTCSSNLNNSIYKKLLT
# Experiment: Agonist activity at human PAR1 receptor in HEK293 cells relative to TFLLR-NH2
# Type: functional, cell-based
# Conditions: not given
row,Compound,Activity
1,CC[C@H](C)[C@H](NC(=O)[C@H](Cc1ccccc1)NC(=O)c1ccco1)C(N)=O,Active

# Molecular target: Proteinase-activated receptor 2 (Homo sapiens) (UniProt P55085)
# Experiment: Antagonist activity at PAR2 receptor in human HT-29 cells assessed as inhibition of intracellular calcium release at 50 uM relative to SLIGRLI-NH2
# Type: functional, cell-based
# Conditions: not given
# Outline: as §1
row,Compound,inhibition
1,CC[C@H](C)[C@H](NC(=O)[C@H](CC1CCCCC1)NC(=O)c1ccno1)C(=O)N1CCC2(CCc3ccccc32)CC1,Active

# Molecular target: T1, Proteinase-activated receptor 2
# Experiment: Agonist activity at PAR2 receptor in human HT-29 cells assessed as induction of intracellular calcium release
# Type: functional, cell-based
# Conditions: not given
row,Compound,pEC50
1,CC[C@H](C)[C@H](NC(=O)[C@H](CC1CCCCC1)NC(=O)c1ccno1)C(=O)NC1CCN([C@@H](CC(C)C)C(=O)N2CCC(CN)CC2)C1=O (stereo partly specified),4.87
2,CC[C@H](C)[C@H](NC(=O)[C@H](CC1CCCCC1)NC(=O)c1ccno1)C(=O)NCc1ccc(C(=O)N2CCC(CN)CC2)cc1,5.96
3,CC[C@H](C)[C@H](NC(=O)[C@H](CC1CCCCC1)NC(=O)c1ccno1)C(=O)Nc1cccc(C(=O)N2CCC(CN)CC2)c1,5.66
4,CC[C@H](C)[C@H](NC(=O)[C@H](CC1CCCCC1)NC(=O)c1ccno1)C(=O)N1CCC(C(=O)N2CCC(CN)CC2)CC1,4.86
5,CC[C@H](C)[C@H](NC(=O)[C@H](CC1CCCCC1)NC(=O)c1ccno1)C(=O)Nc1ccc(C(=O)N2CCC(CN)CC2)cc1,< 4.30
6,CC[C@H](C)[C@H](NC(=O)[C@H](CC1CCCCC1)NC(=O)c1ccno1)C(=O)N1CCCC(C(=O)N2CCC(CN)CC2)C1 (stereo partly specified),4.77
7,CC[C@H](C)[C@H](NC(=O)[C@H](CC1CCCCC1)NC(=O)c1ccno1)C(=O)N1CCCCC1C(=O)N1CCC(CN)CC1 (stereo partly specified),5.15

# Same assay, conditions: ht-29
row,Compound,pEC50
1,CC[C@H](C)[C@H](NC(=O)[C@H](CC1CCCCC1)NC(=O)c1ccno1)C(=O)N[C@H]1CCC2SC[C@@H](C(=O)N3CCC(CN)CC3)N2C1=O (stereo partly specified),5.21

# Molecular target: Proteinase-activated receptor 2 (Homo sapiens) (UniProt P55085)
# Experiment: Agonist activity at PAR2 receptor in human HT-29 cells assessed as induction of intracellular calcium release at 50 uM relative to […]
# Type: functional, cell-based
# Conditions: not given
# Outline: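 HT29 cells loaded with Fluo-3 AM in HBSS/HEPES/probenecid, pH 7.4. Compounds were tested at one concentration, 50 μM, and Ca2+ release (ex 495/em 520 nm, 60 s read) was expressed relative to 2-furoyl-LIGRLI-NH2 at the same concentration.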
row,Compound,Activity
1,CC[C@H](C)[C@H](NC(=O)[C@H](CC1CCCCC1)NC(=O)c1ccco1)C(N)=O,58%
2,CC[C@H](C)[C@H](NC(=O)[C@@H](NC(=O)c1ccco1)C1CCCCC1)C(N)=O,12%
3,CC[C@H](C)[C@H](NC(=O)[C@H](CC(C)C)NC(=O)c1ccco1)C(N)=O,38%
4,CC[C@H](C)[C@H](NC(=O)[C@H](Cc1ccccc1)NC(=O)c1ccco1)C(N)=O,67%
5,CC(C)C[C@H](NC(=O)c1ccco1)C(=O)N[C@@H](Cc1ccc(F)cc1)C(N)=O,19%
6,CC(C)C[C@H](NC(=O)c1ccco1)C(=O)N[C@@H](Cc1ccccc1)C(N)=O,22%
7,CC(C)C[C@H](NC(=O)c1ccco1)C(=O)N[C@@H](CC1CCCCC1)C(N)=O,43%
